This is a sample that favours compounds with a hit; in the whole collection about 9.2% have one here.
Dynein cargo inh: dynein cargo transport inhibition; 3617.4 mouse cells, GR-EGFP nuclear translocation imaging; test concentration mostly 20 µM; stimulated with dexamethasone, 1 µM; stronger effect = lower value; z-score, hits read low; hit rate 0.47% among 220,000; AID 1381;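 active = plate z-score of nuclear minus cytoplasmic receptor signal below a set negative limit, without overly bright fluorescence or cell loss, cut at about -3.5 in these data, passing the limit was not always enough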;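 note: z-score of nuclear minus cytoplasmic ring GR-EGFP intensity difference per well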
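Buffer or medium: tet-free medium with charcoal-stripped serum / Also added: dexamethasone agonist, 1.0 µM final, for 30 min / Timing: induction 48 h, compound 1 h, agonist 30 min / Measured by: high-content fluorescence imaging after fixation / Read-out: nuclear-to-cytoplasmic GR-EGFP distribution per well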
HCT116 PTEN-null: suppresses growth of cells with PTEN deletion. HCT116 PTEN-null viability, CellTiter-Glo, 60 h; stronger effect = lower value. viability, % at 10 µM. hit rate 1.2% among 140,000;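 active = viability at or below a set limit, 4 SD under the median of all tested compounds, cut at about 3.7% in these data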;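 note: PTEN knockout HCT116 line with beta catenin targeted HCT116 as companion control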
bCat KO growth: beta-catenin-lacking colon tumor cell growth suppression | viability, % at 10 µM | hit rate 1.5% among 140,000 | HCT116 beta-catenin knockout viability, CellTiter-Glo, 60 h; stronger effect = lower value | AID 818;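 active = viability at or under a set limit, the compound median less 4 SD, cut at about 6% in these data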;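 note: 0% = Hyamine 1622 control at 20 µM and 100% = untreated cell control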
L major viab: reduces viability of Leishmania major promastigotes | inhibition, % at 10 µM | resazurin fluorescence viability | hit rate 9% among 200,000; in the data active = inhibition above about 50%;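 note: promastigotes grown with compound for 44 hours at 28 °C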
Autophagy mod: autophagy modulation, high-content screen; hit rate 0.98% among 190,000; calls only at 10 µM (by protocol); MEF GFP-LC3 puncta imaging; test concentration mostly 10 µM;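 active = percentage of spot-positive cells more than 3 SD above its plate mean, without a fluorescence outlier flag or 80% toxicity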;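 note: spot-positive cell cutoff set from DMSO-treated cells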
The depositor's hits bear a star; i = inactive; x = no result given; + = active, no number.

SMILES	Dynein cargo inh	HCT116 PTEN-null	bCat KO growth	L major viab	Autophagy mod
COc1ccccc1-c1c(C)nn2c(N3CCCCCC3)cc(C)nc12	1.02	3.2*	2.6*	79.1*	x
COc1ccc(-n2nnnc2-c2ccccc2)cc1	0.0794	15.7	14.1	-1.8	+
Cc1ccc(C(=O)CN2/C(=C(\O)c3ccccc3)C(=O)c3ccccc3S2(=O)=O)c(C)c1	1.89	34.9	39.7	82.2*	i
c1ccc2c(c1)nc(N1CCCCCC1)c1ccccc12	0.269	x	x	x	x
CC(C(=O)c1ccc(Br)cc1)[n+]1cccc(NC(=O)c2ccccc2)c1 (stereo not drawn)	0.249	86.5	95.0	55.8*	i
O=C(c1ccc(S(=O)(=O)Cc2ccccc2F)c([N+](=O)[O-])c1)N1CCCC1	0.204	x	x	2.4	i
COc1ccc(S(=O)(=O)Nc2ccccc2-c2nnn(CC(=O)Nc3ccccc3OC)n2)cc1	-0.308	39.8	53.1	98.4*	i
COc1ccc(N2CCN(C(=O)C3CCC(Cn4c(=S)[nH]c5ccccc5c4=O)CC3)CC2)cc1 (stereo not drawn)	0.151	52.1	49.8	99.3*	i
CC(C)Cn1c(N)c(C(=O)CSc2ccc3c(c2)OCCO3)c(=O)n(C)c1=O	-0.83	37.0	23.9	-5.5	i
CCCCCn1c(=O)[nH]c2cc(C(=O)NCCCN3CCC(C)CC3)ccc2c1=O	0.155	33.6	14.9	57.9*	i
CC(NC(=S)NCCCN1CCOCC1)C1CC2CCC1C2 (stereo not drawn)	-0.214	x	x	87.0*	i
CC1CC(N(C(=O)c2ccco2)c2ccccc2)c2ccccc2N1C(=O)c1ccco1 (stereo not drawn)	-0.987	82.0	80.0	61.5*	i
O=S(=O)(Nc1ccc2c(c1)nc1n2CCN(Cc2ccccc2)C1)c1ccccc1	-3.22	85.6	91.2	98.5*	i
Nc1ccc2c(c1)OC1(CCCCC1)O2	0.706	x	x	-0.4	i
CCC(O)(c1ccc(OC)cc1)C(CN1CCOCC1)c1ccccc1 (stereo not drawn)	-1.08	x	x	8.9	i
O=C(C1CCC(Cn2c(=S)[nH]c3ccccc3c2=O)CC1)N1CCN(c2ccccc2)CC1 (stereo not drawn)	0.153	x	x	99.2*	i
CCn1nc(C(=O)OCC(=O)NCC(C)C)c2ccccc2c1=O	1.02	x	x	4.6	+
CC(C)c1ccc(/C=C(/C#N)c2nnc(NC(=O)c3ccccc3)s2)cc1	1.02	63.8	78.7	43.6	i
CCc1ccccc1NCC(=O)Nc1ccc(Cl)c(C(F)(F)F)c1	0.0232	58.5	69.5	48.8	i
COc1ccc(-c2cc(C(=O)N3CCOCC3)c3cc(C)ccc3n2)cc1	-0.0505	93.9	86.5	64.7*	i
Cn1c(Sc2ccc(Br)cc2)c(C=O)c2ccccc21	-0.862	42.0	50.7	56.9*	i
OC(CNCCC1C=Nc2ccccc21)Cn1c2ccc(Cl)cc2c2cc(Cl)ccc21 (stereo not drawn)	-0.217	1.5*	1.2*	100.4*	i
CCCC(C(=O)NCc1ccccc1)N(C(=O)Cn1nnc(-c2cccs2)n1)c1ccc2c(c1)OCCO2 (stereo not drawn)	-0.0576	87.6	77.7	12.3	+
Cc1ccc(N(CC(=O)NCc2ccco2)C(=O)CCC(=O)Nc2nccs2)cc1	-0.156	x	x	x	x
Cc1ccc(Cn2c(C(=O)NCCCN3CCOCC3)cc3sccc32)cc1	-0.504	61.6	61.7	86.5*	i
SMILES	Dynein cargo inh	HCT116 PTEN-null	bCat KO growth	L major viab	Autophagy mod
CCOC(=O)CN1N=C(c2ccc(Cl)s2)CSC1=O	-0.692	112.4	96.3	36.6	i
N#Cc1cc([N+](=O)[O-])ccc1NC(=O)COC(=O)C12CC3CC(CC(C3)C1)C2	-2.1	x	x	12.9	i
CC(C)N1CCN(C2CSCCSC2)CC1CCO (stereo not drawn)	0.00122	x	x	x	x
COc1cc(C(=O)Oc2cc(C)cc(C)c2)cc(OC)c1OC	-0.34	96.1	87.7	-7.1	i
O=C(CCc1nnc(Cc2c[nH]c3ccccc23)o1)NC(C1CC1)C1CC1	0.631	x	x	-2.2	i
C/C(N)=C(/C#N)C(=O)COC(=O)CCC1CCCC1	0.667	101.2	96.5	-2.7	i
Cc1nc(-c2c(-c3ccc(O)cc3O)noc2C(F)(F)F)cs1	-0.519	92.1	93.3	-16.3	i
COc1ccc(Cl)cc1CN1CCOCC1	-0.131	x	x	x	x
Cc1ccc(/C=N/OC(=O)c2nn(C)cc2Cl)cc1	-0.00815	x	x	-2.7	i
CCOC(=O)c1cc(C#N)c(N2CCCC2)nc1-c1ccccc1	-0.531	82.8	94.5	2.1	i
CCC(OCC(O)CN1CCN(CCN2C(=O)c3cccc4cccc(c34)C2=O)CC1)c1ccccc1 (stereo not drawn)	0.205	9.2	5.9*	97.0*	i
O=C(CN1CCOc2ccccc21)NC1CCN(Cc2ccccc2)CC1	-0.541	89.5	82.0	77.8*	i
COC(=O)c1c(NC(=O)CCCC(=O)O)sc2c1CCC2	0.546	95.0	102.0	-5.0	i
Cc1ccnn1CCC(=O)O	-0.604	x	x	x	x
COc1ccc(OC)c(NC(=O)CC2SC(=Nc3ccc(F)cc3)N(CCC3=CCCCC3)C2=O)c1 (stereo not drawn)	0.205	54.3	43.6	54.8*	i
COCCNC(=S)NC1CC2CCC(C1)N2Cc1ccccc1 (stereo not drawn)	0.904	x	x	14.8	i
COc1ccc(-c2nc(C)c(C(C)=O)n2O)cc1OC	0.176	98.9	93.8	12.9	+
Cc1ccccc1NC(=O)c1ccc(CN2CCC(Cc3ccccc3)CC2)cc1	1.36	96.6	88.0	53.5*	i
C=CCn1c(N2CCOCC2)nc2c1c(=O)[nH]c(=O)n2C	-0.465	x	x	-2.4	i
O=c1[nH]c2ccccc2n1CCCN1CCCCC1	0.811	x	x	-1.8	i
CCOC(=O)c1c(C)[nH]c(C2=NNC(=Nc3cccc(Cl)c3)SC2)c1C	-1.03	2.1*	2.8*	39.2	i
CCOC(=O)C1=C(C)N=c2s/c(=C3/C(=O)Nc4ccccc43)c(=O)n2C1c1ccc(C)cc1 (stereo not drawn)	-1.48	91.2	105.5	54.3*	i
CC(=O)CC1(OC(C)=O)C(=O)N(C)c2ccccc21 (stereo not drawn)	1.66	x	x	97.1*	i
COc1ccc(S(=O)(=O)N2CCC(N3CCN(c4ccccc4)CC3)CC2)cc1	0.558	96.5	100.6	-2.3	i
COc1cc(NC(=O)C2=C(N3CCOCC3)/C(=C/c3ccc(Cl)cc3)CC2)cc(OC)c1OC	-1.92	69.0	65.7	16.6	i
CCN(CC)S(=O)(=O)c1ccc(Cl)c(NC(=O)COC(=O)c2ccc([N+](=O)[O-])o2)c1	-0.0839	x	x	x	x
O=C(Nc1cccc(S(=O)(=O)N2CCOCC2)c1)c1cn(-c2ccccc2)nc1-c1ccccc1	-0.881	71.0	80.3	43.6	i
Cc1ccc(NC(=S)N2CCN(Cc3ccccc3)CC2)cc1	-0.608	x	x	-2.0	i
Cc1cccc(NC(=O)C2Cc3ccccc3CN2C(=O)OCc2ccccc2)c1C (stereo not drawn)	0.893	66.5	76.1	98.2*	i
O=C(NCCCN1CCOCC1)c1ccc(CS(=O)(=O)Cc2ccc(Cl)cc2)o1	-0.772	94.3	99.6	3.1	i

From PubChem
